# Published values gathered from unrelated publications.
# Lines come from different studies, so protocols differ.
# ADORA1: Adenosine receptor A1 (ADORA1, Homo sapiens, UniProt P30542)
# USP5: Ubiquitin carboxyl-terminal hydrolase 5 (USP5, Homo sapiens, UniProt P45974)
# TACR3: Neuromedin-K receptor (TACR3, Homo sapiens, UniProt P29371)
# MAP4K3: Mitogen-activated protein kinase kinase kinase kinase 3 (MAP4K3, Homo sapiens, UniProt Q8IVH8)
Structure (SMILES),target,test,conditions,inhibition [%]
OC[C@@]12C[C@@H]1[C@@H](n1cnc3c(NC(C4CCCC4)C4CCCC4)nc(Cl)cc31)[C@H](O)[C@@H]2O,ADORA1,"ligand displacement, radioligand",10 µM,11
N=C(N)c1ccc2cc(OC(=O)c3ccc(N=C(N)N)cc3)ccc2c1,USP5,"enzyme activity, inhibitor",10 µM,0
Cn1cc(-c2cc(F)cc(N3CCn4c(cc5c4CCCC5)C3=O)c2CO)cc(Nc2ccc(N3CCN(C4COC4)CC3)cn2)c1=O,"Inhibitor of nuclear factor kappa-B kinase subunit alpha (CHUK, Homo sapiens, UniProt O15111)","enzyme activity, inhibitor",0.1 µM,14
COc1cc(Nc2ncc(F)c(Nc3ccc4c(n3)NC(=O)C(C)(C)O4)n2)cc(OC)c1OC,"Serine/threonine-protein kinase 32C (STK32C, Homo sapiens, UniProt Q86UX6)","binding, competition with immobilised ligand",10 µM,0
CCOC(=O)c1ccc(OC(=O)CCCCCNC(=N)N)cc1,USP5,"enzyme activity, inhibitor",10 µM,1
Cn1c(=O)c2ncnnc2n(C)c1=O,USP5,"enzyme activity, inhibitor",17 µM,98
CN(C)C(=O)COC(=O)Cc1ccc(OC(=O)c2ccc(NC(=N)N)cc2)cc1,"Deubiquitinase OTUD6B (OTUD6B, Homo sapiens, UniProt Q8N6M0)","enzyme activity, inhibitor",10 µM,1
C[C@H](C(=O)N[C@H]1COc2ccccc2[C@@H]1S(C)(=O)=O)c1ccc(F)cc1,TACR3,cell-free assay,10 µM,-11
O[C@H]1[C@H](n2cnc3c(NC(C4CCCCC4)C4CCCCC4)nc(Cl)nc32)[C@H]2C[C@@]2(CF)[C@H]1O,ADORA1,"ligand displacement, radioligand",10 µM,47
C#Cc1n[nH]c2c(-c3cn([C@@H](C)c4ccccn4)c(=O)[nH]c3=O)cc(F)cc12,MAP4K3,"enzyme activity, inhibitor",0.1 µM,-2.5
CCOC(=O)[C@@]12C[C@@H]1[C@@H](n1cnc3c(NC(C4CCCC4)C4CCCC4)nc(Cl)nc31)[C@H](O)[C@@H]2O,ADORA1,"ligand displacement, radioligand",10 µM,55
c1ccc(C(NCCNC(c2ccccc2)c2ccccc2)c2ccccc2)cc1,TACR3,cell-free assay,10 µM,61
CCCCSC[C@@]12C[C@@H]1[C@@H](n1cnc3c(NC(C4CCCC4)C4CCCC4)nc(Cl)nc31)[C@H](O)[C@@H]2O,ADORA1,"ligand displacement, radioligand",10 µM,-1
C#Cc1n[nH]c2c(-c3cn([C@@H](C)c4ccccc4)c(=O)[nH]c3=O)cc(F)cc12,MAP4K3,"enzyme activity, inhibitor",0.1 µM,-1.9
CNC(=O)[C@H](Cc1ccccc1)NC(=O)[C@H](CC(C)C)[C@H](CSc1cccs1)C(=O)NO,"Matrilysin (MMP7, Homo sapiens, UniProt P09237)","enzyme activity, inhibitor",100 pM,4
